Experimental data: ChEMBL document CHEMBL3593166, “Hybrid chemistry. Part 4: Discovery of etravirine-VRX-480773 hybrids as potent HIV-1 non-nucleoside reverse transcriptase inhibitors” (Bioorg Med Chem, 2015)
pEC50, pIC50: −log10 of the molar value. The source made the active and inactive calls. The calls are words filed in the database; no cut-off is given here.

Columns and labels:
[1] = system: Human immunodeficiency virus 1; test: Antiviral activity against HIV1 3B infected in human MT4 cells assessed as inhibition of virus-induced cytopathicity incubated for 4 days by MTT method; type: functional, organism-based; conditions: Human immunodeficiency virus 1, 3B, MT4, 96 h
Procedure, shortened: (§1)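 Virus stocks titrated in MT-4 cells as CCID50. MT-4 cells at 1 × 10^5 cells/mL infected at MOI 0.02 (HIV-1 IIIB or HIV-2 ROD), then plated immediately over serial compound dilutions (DMSO stocks, 50 mM or higher). After 4 days at 37 °C, viable cells counted by MTT. EC50 from means of at least three separate experiments.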

[2] = Cytotoxicity against human MT4 cells assessed as reduction in cell viability incubated for 4 days MTT method; type: cell-based
Procedure, shortened: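 Uninfected MT-4 cells at 1 × 10^5 cells/mL exposed to serial compound dilutions (DMSO stocks, 50 mM or higher) in parallel with the antiviral test. Viability read by MTT after 4 days at 37 °C. CC50 is the concentration lowering viability by 50%. Values are means of at least three experiments.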

[3] = Selectivity index, ratio of CC50 for human MT4 cells to EC50 for HIV1 3B infected in human MT4 cells; type: toxicity, cell-based; conditions: HIV1 3B infected MT4 cells, read-out: Ratio CC50/EC50
Procedure, shortened: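 SI calculated as CC50 in uninfected MT-4 cells divided by EC50 against WT HIV-1 IIIB. Both come from the 4-day MTT assays at 37 °C; infection was at MOI 0.02 with cells at 1 × 10^5 cells/mL.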

[4] = system: Human immunodeficiency virus 2; test: Antiviral activity against HIV2 ROD infected in human MT4 cells assessed as inhibition of virus-induced cytopathicity incubated for 4 days by MTT method; type: functional, organism-based; conditions: Human immunodeficiency virus 2, ISOLATE ROD, MT4, 96 h; procedure, shortened: as §1
[5] = system: Human immunodeficiency virus 1; test: Antiviral activity against HIV1 RES056 expressing reverse transcriptase K103N + Y181C mutant infected in human MT4 cells assessed as inhibition of virus-induced cytopathicity incubated for 4 days by MTT method; type: functional, organism-based; conditions: Human immunodeficiency virus 1, RES056, MT4, 96 h
Procedure, shortened: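 Serial compound dilutions in MT-4 cells (1 × 10^5 cells/mL) infected at MOI 0.02 with K103N+Y181C double-mutant HIV-1. Cells added to compound right after infection and incubated 4 days at 37 °C. Viable cells counted by MTT and EC50 derived. Cytotoxicity run in parallel on uninfected cells. Values are the mean of at least three experiments.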

[6] = molecular target: Human immunodeficiency virus type 1 reverse transcriptase (Human immunodeficiency virus 1, UniProt Q72547); test: Inhibition of HIV1 recombinant wild type reverse transcriptase p66/p51 assessed as reduction in biotin deoxyuridine triphosphate (biotin-dUTP) incorporation using poly(rA)/oligo (dT)16 template and primer by spectrofluorometry
[7] = system: Human immunodeficiency virus 1; test: Antiviral activity against HIV1 3B infected in human MT4 cells […] at 100 fold antiviral EC50 level added 3 to 5 hrs post infection and measured 31 hrs post infection by p24 enzyme-linked immunosorbent assay; type: functional, organism-based
Procedure, shortened: (§2)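 MT-4 cells infected with WT HIV-1 at m.o.i. 0.5; after 1 h adsorption, seeded at 45,000 cells/well, 37°C. Compounds added at 0, 1, 2, 3, 4, 5, 6, 7, 8, 9, 24 or 25 h post-infection. Reference agents at fixed levels (ETV 0.19 µM); hybrids at 100-fold their MT-4/MTT EC50. Virus production measured by p24 ELISA at 31 h post-infection.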

[8] = system: Human immunodeficiency virus 1; test: Antiviral activity against HIV1 3B infected in human MT4 cells […] at 0.19 uM added 3 to 5 hrs post infection and measured 31 hrs post infection by p24 enzyme-linked immunosorbent assay; type: functional, organism-based; procedure, shortened: as §2
[9] = system: Human immunodeficiency virus 1; test: Antiviral activity against HIV1 3B infected in human MT4 cells […] added 3 to 5 hrs post infection and measured 31 hrs post infection by p24 enzyme-linked immunosorbent assay; type: functional, organism-based
Procedure, shortened: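 MT-4 cells infected with WT HIV-1 at m.o.i. 0.5 and allowed 1 h adsorption, then seeded at 45,000 cells/well at 37 °C. Compound added at set times from 0 to 25 h post-infection. Virus production read by p24 ELISA at 31 h post-infection.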

Row | Structure (SMILES) | pEC50 [1] | CC50 at 96 h [2] [µM] | selectivity ratio [3] | pEC50 [4] | pEC50 [5] | pIC50 [6] | inhibition [7] | inhibition [8] | inhibition [9]
1 | Cc1cc(C#N)cc(C)c1Oc1ccnc(SCC(=O)Nc2cc(Cl)cc(Cl)c2)n1 | 4.97 | ≥ 41 | > 3.7 | < 4.39 | < 4.39 |  |  |  | 
2 | Cc1cc(C#N)cc(C)c1Oc1ccnc(SCC(=O)Nc2ccc(Cl)c(Cl)c2)n1 | 5.28 | 89 | 17 | < 4.05 | < 4.05 |  |  |  | 
3 | Cc1cc(C#N)cc(C)c1Oc1ccnc(SCC(=O)Nc2ccc(S(N)(=O)=O)cc2)n1 | 5.10 | > 266 | > 34 | < 3.58 | < 3.58 |  |  |  | 
4 | Cc1cc(C#N)cc(C)c1Oc1ccnc(SCC(=O)Nc2ccc([N+](=O)[O-])cc2)n1 | 5.85 | > 287 | > 205 | < 3.54 | < 3.54 |  |  |  | 
5 | Cc1cc(C#N)cc(C)c1Oc1ccnc(SCC(=O)Nc2ccccc2[N+](=O)[O-])n1 | 6.47 | > 287 | > 844 | < 3.54 | < 3.54 | 5.93 | Active |  | 
6 | NS(=O)(=O)c1ccc(NC(=O)CSc2nnc(Br)n2-c2ccc(C3CC3)c3ccccc23)c(Cl)c1 | 9.85 | 5.82 | 41600 |  | 9.64 |  |  |  | 
7 | Cc1cc(C#N)cc(C)c1Oc1ccnc(SCC(=O)Nc2cccc(Cl)c2)n1 | 5.10 | > 294 | > 37 | < 3.53 | < 3.53 |  |  |  | 
8 | Cc1cc(C#N)cc(C)c1Oc1ccnc(SCC(=O)Nc2ccc(C#N)cc2F)n1 | 5.22 | > 288 | > 48 | < 3.54 | < 3.54 |  |  |  | 
9 | Cc1cc(C#N)cc(C)c1Oc1nc(Nc2ccc(C#N)cc2)nc(N)c1Br [ETRAVIRINE] |  | > 4.6 | > 1120 |  |  |  |  | Active | 
10 | Cc1cc(C#N)cc(C)c1Oc1ccnc(SCC(=O)Nc2ccc(O)cc2)n1 | 5.08 | 71 | 9 | < 4.15 | < 4.15 |  |  |  | 
11 | Cc1cc(C#N)cc(C)c1Oc1ccnc(SCC(=O)Nc2ccc(F)cc2)n1 | 5.10 | > 306 | > 38 | < 3.51 | < 3.51 |  |  |  | 
12 | CC(C)Nc1cccnc1N1CCN(C(=O)c2cc3cc(NS(C)(=O)=O)ccc3[nH]2)CC1 [DELAVIRDINE] |  | > 44 | > 67 |  | < 4.36 |  |  |  | 
13 | Cc1cc(C#N)cc(C)c1Oc1ccnc(SCC(=O)Nc2cccc([N+](=O)[O-])c2)n1 | 4.39 | > 287 | > 7 | < 3.54 | < 3.54 |  |  |  | 
14 | Cc1ccnc2c1NC(=O)c1cccnc1N2C1CC1 |  |  |  |  |  |  |  |  | Active
15 | Cc1cc(C#N)cc(C)c1Oc1ccnc(SCC(=O)Nc2ccccc2Cl)n1 | 6.62 | > 294 | > 1220 | < 3.53 | ≤ 4.96 | 6.33 | Active |  | 
16 | COc1ccc(NC(=O)CSc2nccc(Oc3c(C)cc(C#N)cc3C)n2)cc1 | 5.14 | ≥ 69 | ≥ 9 | < 4.16 | < 4.16 |  |  |  | 
17 | Cc1cc(C#N)cc(C)c1Oc1ccnc(SCC(=O)Nc2ccc(Br)cc2)n1 | 5.85 | 24 | 17 | < 4.62 | < 4.62 |  |  |  | 
18 | Cc1cc(C#N)cc(C)c1Oc1ccnc(SCC(=O)Nc2ccccc2)n1 | < 3.49 | > 320 |  | < 3.49 | < 3.49 |  |  |  | 
19 | Cc1ccccc1NC(=O)CSc1nccc(Oc2c(C)cc(C#N)cc2C)n1 | 5.23 | > 309 | > 52 | < 3.51 | < 3.51 |  |  |  | 
20 | Cc1cc(C#N)cc(C)c1Oc1ccnc(SCC(=O)Nc2ccc(C#N)cc2)n1 | 5.37 | > 301 | > 70 | < 3.52 | < 3.52 |  |  |  | 
21 | Cc1cc(S(N)(=O)=O)ccc1NC(=O)CSc1nccc(Oc2c(C)cc(C#N)cc2C)n1 | 6.09 | 46 | 57 | < 4.34 | < 4.34 | 5.56 | Active |  | 
22 | Cc1cc(C#N)cc(C)c1Oc1ccnc(SCC(=O)Nc2ccc(Cl)cc2)n1 | 5.41 | > 294 | > 75 | < 3.53 | < 3.53 |  |  |  | 
23 | Cc1ccc(NC(=O)CSc2nccc(Oc3c(C)cc(C#N)cc3C)n2)cc1 | 5.29 | > 309 | > 61 | < 3.51 | < 3.51 |  |  |  | 
24 | Cc1cc(C#N)cc(C)c1Oc1ccnc(SCC(=O)Nc2cccc(F)c2)n1 | 5.09 | > 306 | > 38 | < 3.51 | < 3.51 |  |  |  | 
25 | Cc1cc(C#N)cc(C)c1Oc1ccnc(SCC(=O)Nc2ccc(Cl)cc2Cl)n1 | 5.92 | > 272 | > 227 | < 3.57 | < 3.57 |  |  |  | 
